According to ChEMBL document CHEMBL2413013, “Triplex-forming ability of oligonucleotides containing 1-aryl-1,2,3-triazole nucleobases linked via a two atom-length spacer” (Bioorg Med Chem, 2013):

Key:
[1] = Binding affinity to hairpin double stranded DNA AT base pair in sodium cacodylate buffer at pH 6.8 assessed as triplex-forming ability measuring melting temperature after by UV melting experiment
Outline: (§1)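 TFO and hairpin dsDNA target, each strand at 1.89 μM final, in 10 mM sodium cacodylate (pH 6.8) with 100 mM KCl and 50 mM MgCl₂. Annealed in boiling water, then cooled slowly to 5 °C. Melting was followed at 260 nm from 5 to 90 °C at 0.5 °C/min. Tm was taken by the two-point average method, mean of three independent runs.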

[2] = Binding affinity to hairpin double stranded DNA GC base pair in sodium cacodylate buffer at pH 6.8 assessed as triplex-forming ability measuring melting temperature after by UV melting experiment; outline: as §1
[3] = Binding affinity to hairpin double stranded DNA CG base pair in sodium cacodylate buffer at pH 6.8 assessed as triplex-forming ability measuring melting temperature after by UV melting experiment; outline: as §1
[4] = Binding affinity to hairpin double stranded DNA TA base pair in sodium cacodylate buffer at pH 6.8 assessed as triplex-forming ability measuring melting temperature after by UV melting experiment; outline: as §1

Cc1cn([C@H]2C[C@H](O[PH](OCCC#N)(OC[C@H]3O[C@@H](n4cc(C)c(=O)[nH]c4=O)C[C@@H]3O[PH](OCCC#N)(OC[C@H]3O[C@@H](n4cc(C)c(=O)[nH]c4=O)C[C@@H]3O[PH](OCCC#N)(OC[C@H]3O[C@@H](n4cc(C)c(=O)[nH]c4=O)C[C@@H]3O[PH](OCCC#N)(OC[C@H]3O[C@@H](n4cc(C)c(=O)[nH]c4=O)C[C@@H]3O[PH](OCCC#N)(OC(C)[C@H]3O[C@@H](n4ccc(N)nc4=O)C[C@@H]3O[PH](OCCC#N)(OC[C@H]3O[C@@H](n4cc(C)c(=O)[nH]c4=O)C[C@@H]3O[PH](OCCC#N)(OC[C@H]3O[C@@H](OCc4cn(-c5cccc(CO)c5)nn4)C[C@@H]3OP(=O)(O)OC[C@H]3O[C@@H](n4cc(C)c(=O)[nH]c4=O)C[C@@H]3O[PH](OCCC#N)(OC(C)[C@H]3O[C@@H](n4ccc(N)nc4=O)C[C@@H]3O[PH](OCCC#N)(OC[C@H]3O[C@@H](n4cc(C)c(=O)[nH]c4=O)C[C@@H]3O[PH](OCCC#N)(OC(C)[C@H]3O[C@@H](n4ccc(N)nc4=O)C[C@@H]3O[PH](OCCC#N)(OC[C@H]3O[C@@H](n4cc(C)c(=O)[nH]c4=O)C[C@@H]3O[PH](OCCC#N)(OC(C)[C@H]3O[C@@H](n4ccc(N)nc4=O)C[C@@H]3O[PH](OCCC#N)(OC[C@H]3O[C@@H](n4cc(C)c(=O)[nH]c4=O)C[C@@H]3O)N(C(C)C)C(C)C)N(C(C)C)C(C)C)N(C(C)C)C(C)C)N(C(C)C)C(C)C)N(C(C)C)C(C)C)N(C(C)C)C(C)C)N(C(C)C)C(C)C)N(C(C)C)C(C)C)N(C(C)C)C(C)C)N(C(C)C)C(C)C)N(C(C)C)C(C)C)N(C(C)C)C(C)C)N(C(C)C)C(C)C)[C@@H](CO)O2)c(=O)[nH]c1=O (stereo not given in full)
Tm [1]: 23 °C | Tm [2]: 23 °C | Tm [3]: 25 °C | Tm [4]: 22 °C

CC1=CN([C@H]2C[C@H](O[PH](OCCC#N)(OC(C)[C@H]3O[C@@H](n4ccc(N)nc4=O)C[C@@H]3O[PH](OCCC#N)(OC[C@H]3O[C@@H](n4cc(C)c(=O)[nH]c4=O)C[C@@H]3O[PH](OCCC#N)(OC[C@H]3O[C@@H](OCc4cn(-c5ccccc5O)nn4)C[C@@H]3OP(=O)(O)OC[C@H]3O[C@@H](n4cc(C)c(=O)[nH]c4=O)C[C@@H]3O[PH](OCCC#N)(OC(C)[C@H]3O[C@@H](n4ccc(N)nc4=O)C[C@@H]3O[PH](OCCC#N)(OC[C@H]3O[C@@H](n4cc(C)c(=O)[nH]c4=O)C[C@@H]3O[PH](OCCC#N)(OC(C)[C@H]3O[C@@H](n4ccc(N)nc4=O)C[C@@H]3O[PH](OCCC#N)(OC[C@H]3O[C@@H](n4cc(C)c(=O)[nH]c4=O)C[C@@H]3O[PH](OCCC#N)(OC(C)[C@H]3O[C@@H](n4ccc(N)nc4=O)C[C@@H]3O[PH](OCCC#N)(OC[C@H]3O[C@@H](n4cc(C)c(=O)[nH]c4=O)C[C@@H]3O)N(C(C)C)C(C)C)N(C(C)C)C(C)C)N(C(C)C)C(C)C)N(C(C)C)C(C)C)N(C(C)C)C(C)C)N(C(C)C)C(C)C)N(C(C)C)C(C)C)N(C(C)C)C(C)C)N(C(C)C)C(C)C)[C@@H](CO[PH](OCCC#N)(O[C@H]3C[C@H](n4cc(C)c(=O)[nH]c4=O)O[C@@H]3CO[PH](OCCC#N)(O[C@H]3C[C@H](n4cc(C)c(=O)[nH]c4=O)O[C@@H]3CO[PH](OCCC#N)(O[C@H]3C[C@H](n4cc(C)c(=O)[nH]c4=O)O[C@@H]3CO[PH](OCCC#N)(O[C@H]3C[C@H](n4cc(C)c(=O)[nH]c4=O)O[C@@H]3CO)N(C(C)C)C(C)C)N(C(C)C)C(C)C)N(C(C)C)C(C)C)N(C(C)C)C(C)C)O2)C(O)NC1=O (stereo not given in full)
Tm [1]: 20 °C | Tm [2]: 20 °C | Tm [3]: 23 °C | Tm [4]: 20 °C

Cc1cn([C@H]2C[C@H](O[PH](OCCC#N)(OC[C@H]3O[C@@H](n4cc(C)c(=O)[nH]c4=O)C[C@@H]3O[PH](OCCC#N)(OC[C@H]3O[C@@H](n4cc(C)c(=O)[nH]c4=O)C[C@@H]3O[PH](OCCC#N)(OC[C@H]3O[C@@H](n4cc(C)c(=O)[nH]c4=O)C[C@@H]3O[PH](OCCC#N)(OC[C@H]3O[C@@H](n4cc(C)c(=O)[nH]c4=O)C[C@@H]3O[PH](OCCC#N)(OC(C)[C@H]3O[C@@H](N4C=CC(N)=N[C@@H]4O)C[C@@H]3O[PH](OCCC#N)(OC[C@H]3O[C@@H](n4cc(C)c(=O)[nH]c4=O)C[C@@H]3O[PH](OCCC#N)(OC[C@H]3O[C@@H](OCc4cn(-c5ccccc5C(N)=O)nn4)C[C@@H]3OP(=O)(O)OC[C@H]3O[C@@H](n4cc(C)c(=O)[nH]c4=O)C[C@@H]3O[PH](OCCC#N)(OC(C)[C@H]3O[C@@H](n4ccc(N)nc4=O)C[C@@H]3O[PH](OCCC#N)(OC[C@H]3O[C@@H](n4cc(C)c(=O)[nH]c4=O)C[C@@H]3O[PH](OCCC#N)(OC(C)[C@H]3O[C@@H](n4ccc(N)nc4=O)C[C@@H]3O[PH](OCCC#N)(OC[C@H]3O[C@@H](n4cc(C)c(=O)[nH]c4=O)C[C@@H]3O[PH](OCCC#N)(OC(C)[C@H]3O[C@@H](n4ccc(N)nc4=O)C[C@@H]3O[PH](OCCC#N)(OC[C@H]3O[C@@H](n4cc(C)c(=O)[nH]c4=O)C[C@@H]3O)N(C(C)C)C(C)C)N(C(C)C)C(C)C)N(C(C)C)C(C)C)N(C(C)C)C(C)C)N(C(C)C)C(C)C)N(C(C)C)C(C)C)N(C(C)C)C(C)C)N(C(C)C)C(C)C)N(C(C)C)C(C)C)N(C(C)C)C(C)C)N(C(C)C)C(C)C)N(C(C)C)C(C)C)N(C(C)C)C(C)C)[C@@H](CO)O2)c(=O)[nH]c1=O (stereo not given in full)
Tm [1]: 18 °C | Tm [2]: 19 °C | Tm [3]: 21 °C | Tm [4]: 17 °C

Cc1cn([C@H]2C[C@H](O[PH](OCCC#N)(OC[C@H]3O[C@@H](n4cc(C)c(=O)[nH]c4=O)C[C@@H]3O[PH](OCCC#N)(OC[C@H]3O[C@@H](n4cc(C)c(=O)[nH]c4=O)C[C@@H]3O[PH](OCCC#N)(OC[C@H]3O[C@@H](n4cc(C)c(=O)[nH]c4=O)C[C@@H]3O[PH](OCCC#N)(OC[C@H]3O[C@@H](n4cc(C)c(=O)[nH]c4=O)C[C@@H]3O[PH](OCCC#N)(OC(C)[C@H]3O[C@@H](n4ccc(N)nc4=O)C[C@@H]3O[PH](OCCC#N)(OC[C@H]3O[C@@H](n4cc(C)c(=O)[nH]c4=O)C[C@@H]3O[PH](OCCC#N)(OC[C@H]3O[C@@H](CCc4cn(-c5cccc(CO)c5)nn4)C[C@@H]3OP(=O)(O)OC[C@H]3O[C@@H](n4cc(C)c(=O)[nH]c4=O)C[C@@H]3O[PH](OCCC#N)(OC(C)[C@H]3O[C@@H](n4ccc(N)nc4=O)C[C@@H]3O[PH](OCCC#N)(OC[C@H]3O[C@@H](n4cc(C)c(=O)[nH]c4=O)C[C@@H]3O[PH](OCCC#N)(OC(C)[C@H]3O[C@@H](n4ccc(N)nc4=O)C[C@@H]3O[PH](OCCC#N)(OC[C@H]3O[C@@H](n4cc(C)c(=O)[nH]c4=O)C[C@@H]3O[PH](OCCC#N)(OC(C)[C@H]3O[C@@H](n4ccc(N)nc4=O)C[C@@H]3O[PH](OCCC#N)(OC[C@H]3O[C@@H](n4cc(C)c(=O)[nH]c4=O)C[C@@H]3O)N(C(C)C)C(C)C)N(C(C)C)C(C)C)N(C(C)C)C(C)C)N(C(C)C)C(C)C)N(C(C)C)C(C)C)N(C(C)C)C(C)C)N(C(C)C)C(C)C)N(C(C)C)C(C)C)N(C(C)C)C(C)C)N(C(C)C)C(C)C)N(C(C)C)C(C)C)N(C(C)C)C(C)C)N(C(C)C)C(C)C)[C@@H](CO)O2)c(=O)[nH]c1=O (stereo not given in full)
Tm [1]: 19 °C | Tm [2]: 20 °C | Tm [3]: 23 °C | Tm [4]: 23 °C

Cc1cn([C@H]2C[C@H](O[PH](OCCC#N)(OC[C@H]3O[C@@H](n4cc(C)c(=O)[nH]c4=O)C[C@@H]3O[PH](OCCC#N)(OC[C@H]3O[C@@H](n4cc(C)c(=O)[nH]c4=O)C[C@@H]3O[PH](OCCC#N)(OC[C@H]3O[C@@H](n4cc(C)c(=O)[nH]c4=O)C[C@@H]3O[PH](OCCC#N)(OC[C@H]3O[C@@H](n4cc(C)c(=O)[nH]c4=O)C[C@@H]3O[PH](OCCC#N)(OC(C)[C@H]3O[C@@H](n4ccc(N)nc4=O)C[C@@H]3O[PH](OCCC#N)(OC[C@H]3O[C@@H](n4cc(C)c(=O)[nH]c4=O)C[C@@H]3O[PH](OCCC#N)(OC[C@H]3O[C@@H](CCc4cn(-c5ccc(CO)cc5)nn4)C[C@@H]3OP(=O)(O)OC[C@H]3O[C@@H](n4cc(C)c(=O)[nH]c4=O)C[C@@H]3O[PH](OCCC#N)(OC(C)[C@H]3O[C@@H](n4ccc(N)nc4=O)C[C@@H]3O[PH](OCCC#N)(OC[C@H]3O[C@@H](n4cc(C)c(=O)[nH]c4=O)C[C@@H]3O[PH](OCCC#N)(OC(C)[C@H]3O[C@@H](n4ccc(N)nc4=O)C[C@@H]3O[PH](OCCC#N)(OC[C@H]3O[C@@H](n4cc(C)c(=O)[nH]c4=O)C[C@@H]3O[PH](OCCC#N)(OC(C)[C@H]3O[C@@H](n4ccc(N)nc4=O)C[C@@H]3O[PH](OCCC#N)(OC[C@H]3O[C@@H](n4cc(C)c(=O)[nH]c4=O)C[C@@H]3O)N(C(C)C)C(C)C)N(C(C)C)C(C)C)N(C(C)C)C(C)C)N(C(C)C)C(C)C)N(C(C)C)C(C)C)N(C(C)C)C(C)C)N(C(C)C)C(C)C)N(C(C)C)C(C)C)N(C(C)C)C(C)C)N(C(C)C)C(C)C)N(C(C)C)C(C)C)N(C(C)C)C(C)C)N(C(C)C)C(C)C)[C@@H](CO)O2)c(=O)[nH]c1=O (stereo not given in full)
Tm [1]: 19 °C | Tm [2]: 19 °C | Tm [3]: 23 °C | Tm [4]: 22 °C
